From PMC4855511 (Clinical chemistry, 2011)

How the values were obtained:
[1] = in vivo, ref [27], [28]; cited from earlier work
[2] = cited from earlier work
[3] = tested on: GC-A; details: ref [15], cited from earlier work
[4] = Proteolytic inactivation by human kidney membranes with GC-A receptor bioassay; type: in vitro ADME
[5] = target: T1, human GC-A (Homo sapiens, UniProt P16066); test: Cellular cGMP elevation in HEK293 cells stably expressing human GC-A; type: cell-based
T1 sequence (P16066 33-1061): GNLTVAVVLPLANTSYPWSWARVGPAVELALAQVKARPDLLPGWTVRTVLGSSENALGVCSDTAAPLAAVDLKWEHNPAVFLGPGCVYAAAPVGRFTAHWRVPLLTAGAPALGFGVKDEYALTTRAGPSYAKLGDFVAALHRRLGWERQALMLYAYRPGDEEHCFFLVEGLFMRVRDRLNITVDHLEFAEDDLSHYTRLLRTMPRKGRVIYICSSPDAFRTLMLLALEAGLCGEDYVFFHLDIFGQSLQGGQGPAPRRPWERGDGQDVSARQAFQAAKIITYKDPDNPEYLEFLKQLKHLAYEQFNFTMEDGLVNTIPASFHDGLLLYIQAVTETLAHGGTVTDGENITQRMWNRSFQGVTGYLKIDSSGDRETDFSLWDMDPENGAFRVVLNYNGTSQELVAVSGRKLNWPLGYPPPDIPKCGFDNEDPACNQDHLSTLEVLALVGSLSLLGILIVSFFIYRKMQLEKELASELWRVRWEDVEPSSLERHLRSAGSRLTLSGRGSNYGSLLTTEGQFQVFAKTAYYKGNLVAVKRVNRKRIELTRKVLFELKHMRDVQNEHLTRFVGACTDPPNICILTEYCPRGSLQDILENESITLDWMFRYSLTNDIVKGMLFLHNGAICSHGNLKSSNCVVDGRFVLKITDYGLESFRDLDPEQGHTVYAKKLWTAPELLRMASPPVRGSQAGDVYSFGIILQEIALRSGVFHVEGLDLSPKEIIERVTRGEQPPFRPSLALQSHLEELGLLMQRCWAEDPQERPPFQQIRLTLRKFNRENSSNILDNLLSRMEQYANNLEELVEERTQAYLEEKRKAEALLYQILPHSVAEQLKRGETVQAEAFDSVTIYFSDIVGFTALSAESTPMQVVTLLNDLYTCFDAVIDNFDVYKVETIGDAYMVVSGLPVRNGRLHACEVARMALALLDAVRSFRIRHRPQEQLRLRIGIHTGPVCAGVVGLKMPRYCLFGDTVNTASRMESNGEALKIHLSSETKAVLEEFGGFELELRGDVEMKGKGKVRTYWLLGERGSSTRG
Outline: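 HEK293 cells stably expressing human GC-A, held serum-free 4–12 h to 75%–90% confluence. Preincubated 10 min at 37 °C in DMEM with 1 mmol/L IBMX and 25 mmol/L HEPES pH 7.4, then exposed 3 min to increasing peptide in the same medium. Stopped with ice-cold 80% ethanol; dried supernatant assayed for cGMP by RIA. Triplicates in 3 separate assays; EC50 with 95% CI.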

[6] = target: T1, human GC-A; test: Whole-cell 125I-ANP competition binding, 293-GC-A cells; details: IC50 proBNP1–108 / IC50 BNP1–32
Outline: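 293-GC-A cells on poly-d-lysine, at 75%–90% confluence, held 1–2 h at 37 °C in DMEM with 0.2% BSA. Incubated 1 h at 4 °C with ¹²⁵I-ANP in 1% BSA binding medium, with or without increasing unlabeled peptide. Washed twice with ice-cold PBS, lysed in 1 mol/L NaOH, γ-counted. B/Bo plotted against log competitor to give IC50. Triplicates in 3 experiments.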

B-type natriuretic peptide [BNP, reference compound]
Half-life in humans [1]: 20 min
Half-life in rats ([2]; rat, in vivo): 1 min

glycosylated proBNP1–108: glycosylated version of human proBNP1–108 studied in cited literature
Potency on activation of GC-A, glycosylated versus nonglycosylated ([3]; result in words): no significant difference
Half-life in rats compared with nonglycosylated proBNP1–108 ([2]; result in words, ref [26]): longer half-life

proBNP1–108: recombinant human 108-residue BNP prohormone with N-terminal His6-tag and rTEV site, expressed in E. coli
Fold longer half time for degradation by human kidney membranes than BNP1–32 [4]: 2.7 fold
Fold longer time for complete inactivation than BNP1–32 [4]: 6 fold
Fold reduced potency compared with BNP1–32 ([3]; cGMP in human endothelial and vascular smooth muscle cells): 6- to 8 fold
Fold greater EC50 than BNP1–32 on GC-A ([5]; EC50 proBNP1–108 / EC50 BNP1–32): approximately 13 fold
Maximal stimulation of GC-A ([5]; result in words): near-maximum activities
Fold higher IC50 than BNP1–32 on GC-A [6]: approximately 35 fold
